The structures appear in SMILES notation. Active and inactive are the calls of the source. The rule behind the calls is not given here.

One assay relates to HepG2. Briefly: Cytotoxicity against human HepG2 cells at 50 uM. The format is functional. Summed up:
(§1)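 Cells were treated with compound at 50 µM. The read-out was metabolic activity, and the value is given as the percent reduction in metabolic activity.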

The subject of a further assay is NIH3T3. Briefly: Cytotoxicity against mouse NIH/3T3 cells at 50 uM. Type of assay: functional. Summed up: as §1
The next assay has as its system Xanthomonas campestris. Briefly: Antimicrobial activity against Xanthomonas campestris DSM 2405. Type of assay: functional, organism-based.
The test system of a further assay is Escherichia coli. As to the kind of experiment: Antimicrobial activity against Escherichia coli K-12 DSM 498. Type of assay: functional, organism-based.
The next assay relates to Ralstonia solanacearum. As to the kind of experiment: Antimicrobial activity against Ralstonia solanacearum DSM 9544. The format is functional, organism-based.
In assay [1] the target is Glycogen synthase kinase-3 beta (Homo sapiens) (UniProt P49841). As to the kind of experiment: Inhibition of GSK3-beta.
Assay [2] can be described thus: Inhibition of phosphodiesterase 4 by colorimetric assay.
The test system of the next assay is Cutibacterium acnes. Briefly: Antimicrobial activity against Propionibacterium acnes DSM 1897. Type of assay: functional, organism-based.
For assay [3], the system named is Staphylococcus epidermidis. As to the kind of experiment: Antimicrobial activity against Staphylococcus epidermidis DSM 20044. The format is functional, organism-based.
In another assay the test system is Candida albicans. Briefly: Antimicrobial activity against Candida albicans DSM 6425. The format is functional, organism-based.
A further assay concerns Mammaliicoccus lentus. Briefly: Antimicrobial activity against Staphylococcus lentus DSM 6672. The format is functional, organism-based.
The target of assay [4] is Human immunodeficiency virus type 1 reverse transcriptase (Human immunodeficiency virus 1) (UniProt Q72547). Briefly: Inhibition of HIV1 reverse transcriptase by ELISA.
For another assay, the system named is Erwinia amylovora. As to the kind of experiment: Antimicrobial activity against Erwinia amylovora DSM 50901. The format is functional, organism-based.
In the next assay the test system is Pseudomonas aeruginosa. Briefly: Antimicrobial activity against Pseudomonas aeruginosa DSM 50071. Type of assay: functional, organism-based.
The test system of another assay is Pseudomonas syringae. Briefly: Antimicrobial activity against Pseudomonas syringae DSM 50252. The format is functional, organism-based.
The target in assay [5] is T1, Tyrosine-protein phosphatase non-receptor type 1 (Homo sapiens) (UniProt P18031).
T1 sequence (whole entry): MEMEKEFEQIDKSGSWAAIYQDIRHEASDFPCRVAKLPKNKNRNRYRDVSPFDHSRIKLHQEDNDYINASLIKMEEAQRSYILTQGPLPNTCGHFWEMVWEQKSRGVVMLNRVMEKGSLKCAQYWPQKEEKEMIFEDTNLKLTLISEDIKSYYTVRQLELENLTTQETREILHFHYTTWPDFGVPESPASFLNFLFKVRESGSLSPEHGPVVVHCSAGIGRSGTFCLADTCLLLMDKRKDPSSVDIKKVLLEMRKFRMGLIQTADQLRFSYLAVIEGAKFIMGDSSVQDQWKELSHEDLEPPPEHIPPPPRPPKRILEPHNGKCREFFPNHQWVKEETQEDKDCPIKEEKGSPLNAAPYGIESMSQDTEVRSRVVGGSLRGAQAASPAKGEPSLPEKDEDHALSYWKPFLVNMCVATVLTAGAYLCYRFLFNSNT
Briefly: Inhibition of protein tyrosine phosphatase 1b by colorimetric assay.

Another assay concerns Pseudomonas fluorescens. As to the kind of experiment: Antimicrobial activity against Pseudomonas fluorescens NCIMB 10586. Type of assay: functional, organism-based.
For assay [6], the target named is Acetylcholinesterase (Homo sapiens) (UniProt P22303). As to the kind of experiment: Inhibition of acetylcholinesterase by colorimetric assay.
A further assay deals with Bacillus subtilis. As to the kind of experiment: Antimicrobial activity against Bacillus subtilis DSM 347. The format is functional, organism-based.

Chain of Glycogen synthase kinase-3 beta (Homo sapiens) (P49841 whole entry, looked up): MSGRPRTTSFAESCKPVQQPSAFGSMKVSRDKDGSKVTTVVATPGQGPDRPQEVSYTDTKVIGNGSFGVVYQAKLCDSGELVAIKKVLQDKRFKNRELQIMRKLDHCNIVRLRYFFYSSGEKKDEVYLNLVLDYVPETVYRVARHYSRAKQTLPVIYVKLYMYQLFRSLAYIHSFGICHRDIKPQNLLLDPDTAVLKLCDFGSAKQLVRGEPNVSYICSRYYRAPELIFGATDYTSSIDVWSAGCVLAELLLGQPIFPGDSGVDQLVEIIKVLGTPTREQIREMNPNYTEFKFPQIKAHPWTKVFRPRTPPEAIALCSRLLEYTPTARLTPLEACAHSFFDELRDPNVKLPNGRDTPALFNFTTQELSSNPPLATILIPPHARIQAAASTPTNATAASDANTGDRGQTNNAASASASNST
Chain of Acetylcholinesterase (Homo sapiens) (P22303 whole entry): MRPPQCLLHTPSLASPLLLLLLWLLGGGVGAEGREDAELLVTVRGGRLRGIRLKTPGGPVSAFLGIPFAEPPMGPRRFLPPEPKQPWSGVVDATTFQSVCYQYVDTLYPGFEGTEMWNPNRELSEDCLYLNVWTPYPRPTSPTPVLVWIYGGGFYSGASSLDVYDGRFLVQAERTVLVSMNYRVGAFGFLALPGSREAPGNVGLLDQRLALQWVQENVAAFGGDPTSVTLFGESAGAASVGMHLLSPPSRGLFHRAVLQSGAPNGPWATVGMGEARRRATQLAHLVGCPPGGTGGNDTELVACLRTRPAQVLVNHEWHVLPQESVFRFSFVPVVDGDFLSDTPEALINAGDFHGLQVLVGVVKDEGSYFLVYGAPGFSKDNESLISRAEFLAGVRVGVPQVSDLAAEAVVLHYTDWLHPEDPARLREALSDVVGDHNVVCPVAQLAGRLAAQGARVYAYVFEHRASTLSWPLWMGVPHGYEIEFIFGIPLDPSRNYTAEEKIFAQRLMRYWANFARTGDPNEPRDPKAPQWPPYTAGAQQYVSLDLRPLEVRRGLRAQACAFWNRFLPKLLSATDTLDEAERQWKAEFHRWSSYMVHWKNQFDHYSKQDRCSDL

With `COc1ccc(/C=c2/[nH]c(=O)/c(=C/C(C)C)[nH]c2=O)cc1`, the Activity turned out to be 44% in the assay with HepG2 and 64% in the assay on NIH3T3.
Consider `COc1oc(CCCCC(C)(C)O)c(C)c(=O)c1C`, for which the result (in the assay with Xanthomonas campestris; with Escherichia coli; in the assay with Ralstonia solanacearum; in assay [1]; in [2]; with Cutibacterium acnes) was inactive. The outcome (in assay [3]; with Candida albicans; in the assay on Mammaliicoccus lentus; in assay [4]; in the assay with Erwinia amylovora; in the assay with Pseudomonas aeruginosa) was inactive. Also, the outcome (in the assay on Pseudomonas syringae; in assay [5]; in the assay with Pseudomonas fluorescens; in assay [6]; in the assay with Bacillus subtilis) was inactive.
`COc1oc(CCCCC(C)C)c(C)c(=O)c1C`: the result (with Xanthomonas campestris; in the assay with Escherichia coli; in the assay with Ralstonia solanacearum; in [1]; in assay [2]; in the assay on Cutibacterium acnes) was inactive. In addition, the result (in assay [3]; with Candida albicans; in the assay with Mammaliicoccus lentus; in assay [4]; with Erwinia amylovora; with Pseudomonas aeruginosa) was inactive. Besides, the result (with Pseudomonas syringae; in assay [5]; with Pseudomonas fluorescens; in assay [6]; in the assay with Bacillus subtilis) was inactive.

Values taken from ChEMBL document CHEMBL1212932, “Nocapyrones A-D, gamma-pyrones from a Nocardiopsis strain isolated from the marine sponge Halichondria panicea” (2010).
